Compounds with a hit are over-represented: about 2.4% of the library has one in this group of screens.
Tb MetRS inh = Trypanosoma brucei MetRS inhibition. purified T. brucei MetRS, ATP depletion, Kinase-Glo luminescence. inhibition, % at 11.9 µM. 360,000 tested, 0.4% active. AID 624268;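 active = inhibition above a per-plate cutoff of the control wells' mean inhibition plus 3 SD, cut at about 5.5% in these data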;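 also: 0% = DMSO wells median and 100% = median of wells with control inhibitor compound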
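technique = Kinase-Glo luminescence, ATP depletion format | system = purified MetRS (methionyl-tRNA synthetase) enzyme from Trypanosoma brucei | timing = 15 min preincubation, 2 h reaction, all 25 °C | evaluation = percent inhibition versus plate control medians | dosing = single dose, 11.9 µM final nominal, 0.9% final DMSO | also added = substrates ATP, L-methionine and bulk Escherichia coli tRNA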
Neddyl block = blocks human cullin neddylation | 360,000 tested, 0.58% active | TR-FRET cullin neddylation, biochemical | inhibition, % at 25 µM | P61081+Q13564; in the data active = inhibition above about 36%
PREPL inhibitor = inhibitors of human prolyl oligopeptidase-like enzyme PREPL. Q4J6C6. recombinant PREPL, fluorescence polarization activity-based probe. 320,000 tested, 0.68% active. inhibition, % at 5.96 µM; in the data active = inhibition above about 43%;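 also: 0% = enzyme with DMSO and 100% = wells lacking enzyme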
Rpn11 block = inhibitors of human proteasome Rpn11. human 26S proteasome, Ub4-pepOG fluorescence polarization; 20S core pre-blocked with epoxomicin. inhibition, % at 20 µM. 360,000 tested, 0.59% active. AID 588493;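 active = inhibition at 20 µM, scaled to each plate's controls, above about 33%, limit read from the data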
CSN inh = blocks human CSN-mediated cullin deneddylation; Q92905; Purified CSN, SCF-Nedd8-OG deneddylation, fluorescence polarization; inhibition, % at 12.5 µM; 360,000 tested, 0.38% active;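 active = pattern-corrected inhibition above about 35%, with an unprinted fluorescence ratio check between 0.5 and 1.5, limit read from the data, passing the limit was not always enough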;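 also: 0% = enzyme with substrate and 100% = substrate without enzyme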
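Material: human Csn5 produced in HEK293T cells; Input: enzyme 0.24 nM; Reagent: SCFSkp2-Nedd8OG substrate at 10 nM final; Dosing: 12.5 µM compound; Incubation: 90 min reaction at room temperature; Detection: fluorescence polarization of the substrate; Evaluation: % inhibition of substrate cleavage by Csn5; Control set: substrate-only high control, full reaction low control.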
HNF4A DNA FP = change in binding of human HNF4 alpha to DNA | P41235 | HNF4a-FITC DNA binding, fluorescence polarization, 1 h | activity change, % at 10 µM | 360,000 tested, 0.3% active | AID 1224865; in the data active = activity change above about 30%, passing the limit was not always enough
Target sequence (P41235 whole entry, looked up): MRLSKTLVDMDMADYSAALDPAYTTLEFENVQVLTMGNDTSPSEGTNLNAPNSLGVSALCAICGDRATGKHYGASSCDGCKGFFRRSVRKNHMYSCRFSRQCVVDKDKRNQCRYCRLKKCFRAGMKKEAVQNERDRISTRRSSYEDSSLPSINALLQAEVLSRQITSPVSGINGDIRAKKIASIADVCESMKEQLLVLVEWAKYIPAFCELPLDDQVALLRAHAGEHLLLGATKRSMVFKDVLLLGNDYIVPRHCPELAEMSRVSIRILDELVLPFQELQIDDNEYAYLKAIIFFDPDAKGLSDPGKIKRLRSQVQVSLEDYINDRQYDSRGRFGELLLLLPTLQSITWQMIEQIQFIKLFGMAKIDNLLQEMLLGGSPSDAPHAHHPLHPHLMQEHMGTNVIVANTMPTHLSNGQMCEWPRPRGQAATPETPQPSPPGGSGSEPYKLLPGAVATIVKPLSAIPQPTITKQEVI
TbMetRS confirm = Trypanosoma brucei MetRS inhibition confirmed; shares compounds with Tb MetRS inh; T. brucei MetRS enzyme, luminescence (ATP depletion); inhibition, % at 11.9 µM; 1,400 tested, 93% active; AID 624412; in the data active = inhibition above about 7%
Jurkat tox = counter-screen for T. brucei MetRS inhibitors: Jurkat cell cytotoxicity | shares compounds with Tb MetRS inh | Jurkat cells viability, ATP luminescence | inhibition, % at 8.3 µM | 1,400 tested, 12% active | AID 624413; in the data active = inhibition above about 15%;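 also: 0% = vehicle and 100% = reference inhibitor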
Tb MetRS inh FP = orthogonal test for Trypanosoma brucei MetRS inhibitors; inhibition, % at 11.9 µM; AID 651607; shares compounds with Tb MetRS inh; purified T. brucei MetRS, fluorescence polarization; 1,400 tested, 44% active; in the data active = inhibition above about 17%;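 also: 0% = vehicle wells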
* marks the source's active call; other numbers are inactive results; / = not tested or not shown.

SMILES	Tb MetRS inh	Neddyl block	PREPL inhibitor	Rpn11 block	CSN inh	HNF4A DNA FP	TbMetRS confirm	Jurkat tox	Tb MetRS inh FP
C[C@H]1CCCCO[C@H](CN(C)S(=O)(=O)c2cn(C)cn2)[C@@H](C)CN([C@@H](C)CO)C(=O)c2cc(NS(=O)(=O)c3ccccc3)ccc2O1	-0.4	-0.1	/	-1.3	-2.7	-1.2	/	/	/
CC(=O)NS(=O)(=O)c1ccc(NC(=O)/C=C/c2cn(-c3ccccc3)nc2-c2ccccc2)cc1	50.7*	13.0	-9.7	10.4	-0.7	-0.5	49.5*	-4.5	42.3*
Nc1nc(Cl)cc(=O)n1Cc1ccc(Cl)cc1	9.4*	0.7	6.5	-3.5	2.2	3.1	18.3*	1.6	4.5
COc1ccccc1-n1c2nc3ccccc3nc2c2c(=O)n(-c3cc(C)cc(C)c3)cnc21	-0.9	-20.1	-1.2	1.0	-1.6	6.3	/	/	/
O=[N+]([O-])c1ccc2nc(SCc3cn4ccccc4n3)[nH]c2c1	17.4*	-20.0	7.6	-8.1	-0.8	-1.4	35.2*	-2.8	21.4*
Cn1c(CSc2nc3ccc(Br)cc3[nH]2)nc2ccccc21	11.6*	5.2	-43.8	-4.5	3.0	-0.2	17.9*	8.2	12.0
CCc1ccc(OCC(=O)NNC(=O)c2ccc(-n3cncn3)c([N+](=O)[O-])c2)cc1	5.9*	-10.2	/	1.9	0.7	-1.6	35.0*	-7.8	16.7*
Nc1nnc(CC(=O)N/N=C/c2ccc(-c3ccccc3)o2)s1	8.1*	-19.5	8.1	3.3	4.0	2.0	4.8	0.5	9.1
CCN(CC)S(=O)(=O)c1cc(C(=O)N(C)CC(=O)Nc2ccc(Cl)cc2)ccc1Cl	43.4*	4.9	-6.1	-3.5	-5.9	2.4	57.3*	1.3	23.7*
COC(=O)C(Cc1cnc(Cl)s1)(C(=O)OC)c1ccc([N+](=O)[O-])cc1[N+](=O)[O-]	-0.2	-34.8	11.5	1.5	2.6	-1.9	/	/	/
CCOC(=O)c1ccccc1NC(=O)COC(=O)C(CCSC)NC(=O)COc1ccccc1 (stereo unspecified)	0.4	4.0	4.0	0.0	3.3	0.8	/	/	/
CN(CC(=O)Nc1ccccc1Br)C(=O)c1ccccc1OCc1ccccc1Cl	-0.2	4.2	/	1.5	5.9	-1.1	/	/	/
C=CCOc1ccc(CNc2nccs2)cc1OC	0.0	4.0	7.4	3.1	-2.6	0.5	/	/	/
COc1ccc(C(=O)N/C(=C\c2ccc3c(c2)OCO3)C(=O)NCCc2nc3ccccc3[nH]2)cc1	6.9*	-8.8	-0.6	9.6	-1.4	-4.5	11.2*	0.9	6.8
CCCCC#Cc1cncc(C(=O)NN)c1	5.7*	17.7	3.7	2.4	1.8	4.7	2.5	6.4	5.9
COCCN1CC(=O)N2C(c3cccc(OC)c3)c3[nH]c4ccccc4c3C[C@H]2C1=O (stereo partly specified)	11.4*	4.6	-4.8	-6.2	-0.8	1.1	24.3*	-0.4	7.0
N#Cc1c(Cl)cccc1N1CCCC1	-0.1	9.7	12.6	-3.0	0.0	2.5	/	/	/
COc1cc(OC)c(C(=O)Nc2cc(S(=O)(=O)N3CCOCC3)ccc2N2CCOCC2)cc1OC	-0.3	16.6	/	-4.5	-0.8	3.2	/	/	/
CCN1C(=O)/C(=C/c2cnn(CC)c2C)SC1=S	-0.9	-27.8	8.5	6.5	-6.0	1.9	/	/	/
O=C(Nn1c(O)c(C=C2N=c3ccccc3=N2)sc1=S)c1ccc(Cl)cc1	6.4*	9.4	12.1	-11.5	-9.6	0.3	21.0*	5.5	30.1*
O=C(CCNS(=O)(=O)c1ccccc1)Nc1ccccc1	0.1	2.2	2.1	0.6	4.9	2.0	/	/	/
OC(c1cc(F)cc(Cl)c1)c1ncc(-c2ccccc2Cl)[nH]1 (stereo unspecified)	23.8*	-3.1	/	-4.2	-6.0	1.1	58.5*	3.7	24.0*
Cc1noc(C)c1-c1ccc(C(=O)NCc2ccc(Cl)cc2)c2occc12	1.1	10.6	/	-14.9	2.3	2.9	/	/	/
COc1ccc(C(=O)CCC(=O)N2CCN(c3ccccc3)CC2)cc1	0.2	-0.8	-15.9	5.1	0.2	-0.6	/	/	/
COC(=O)c1ccc(N2C(c3ccsc3)=Cc3cc4c(cc3C2CC(=O)c2ccco2)OCO4)cc1 (stereo unspecified)	-0.5	-32.0	/	/	-2.7	0.1	/	/	/
SMILES	Tb MetRS inh	Neddyl block	PREPL inhibitor	Rpn11 block	CSN inh	HNF4A DNA FP	TbMetRS confirm	Jurkat tox	Tb MetRS inh FP
CNC(=O)COC(=O)c1ccc(Cl)c(S(N)(=O)=O)c1	6.4*	-3.0	6.7	-1.2	-4.0	-7.2	2.9	-5.4	3.0
Cc1ccc(S(=O)(=O)N2CC3(O)CN(C(=O)OC(C)C)N(C(=O)OC(C)C)CC3(OC(=O)NCc3ccccc3)C2)cc1 (stereo unspecified)	0.4	7.9	/	-0.1	3.2	-3.7	/	/	/
NC(=O)c1cccc(-c2ccnc3c2CC(C(=O)Nc2ccc(Cl)cc2)O3)c1 (stereo unspecified)	51.5*	5.5	/	5.2	-0.8	0.1	70.0*	4.5	47.1*
N#C/C(=C\C=C\c1ccccc1[N+](=O)[O-])C(=O)NCc1ccccc1	12.8*	-13.0	15.0	12.1	2.3	9.3	30.2*	77.4*	12.1
Clc1ccccc1-c1ccc2ncnc(NCc3ccc4c(c3)OCO4)c2c1	26.1*	-21.3	-15.8	2.5	1.3	0.4	32.2*	-1.9	21.9*
CCCc1cc(=O)oc2cc(C)cc(OCC(=O)NC(Cc3c[nH]c4ccc(O)cc34)C(=O)O)c12 (stereo unspecified)	7.0*	37.6	3.6	-6.9	-1.8	1.3	11.9*	-2.6	-1.4
O=C(Nc1cccc([N+](=O)[O-])c1)NN1CCCCCC1	-0.1	-23.4	/	-0.1	0.0	3.0	/	/	/
Cc1cc(Br)cc(Br)c1OCC(=O)NNC(=O)Nc1ccccc1	7.5*	-0.6	-13.2	-3.2	-0.3	1.5	44.5*	-5.6	30.4*
Cn1nc(C(F)(F)F)c(-c2cccc(C(F)(F)F)c2)c1NC(=O)Nc1ccc(F)cc1	40.6*	1.3	0.6	-7.0	-5.9	6.6	58.4*	10.2	38.3*
CCOc1cc(/C=C2\CN(CC)C/C(=C\c3ccc(O)c(OCC)c3)C2=O)ccc1O	-0.9	4.0	6.6	7.8	4.8	2.1	/	/	/
O=[N+]([O-])c1ccc(OCc2cnc(Cl)s2)c([N+](=O)[O-])c1	6.7*	-32.4	3.4	1.4	-0.6	-3.8	17.7*	1.5	16.3
Cc1cccc(C(=O)Nc2ccc(C(=O)N/N=C/c3ccco3)cc2)c1	0.2	-4.7	-4.8	-14.9	11.1	-9.3	/	/	/

Compound activity (PubChem)
